From article PMC2805915 (Nature medicine, 2009)

Tests used:
[1] = tested on: Bcl6-dependent DLBCL cell lines; assay: Growth inhibition determination; format: cell-based, human; settings: read-out: GI50 (concentration that inhibited the growth of the cell lines by 50% compared to control); 48 h; group of seven Bcl6-dependent DLBCL cell lines
Summary of the method: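 Cells seeded so untreated controls stayed in exponential growth through the 48 h exposure, then treated with 0.1–10 μM test compound or water vehicle in 10% serum medium. Viability read by resazurin reduction fluorescence (560Ex/590Em), with viable cells calculated from a standard curve and 6 replicates per condition, and verified by sulforhodamine B or ATP luminescence. Values normalized to controls. Experiments in triplicate. GI50 taken from dose-effect curves and reported as mean with 95% CI.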

[2] = tested on: Bcl6-independent DLBCL cell lines; assay: Growth inhibition determination; format: cell-based, human; settings: read-out: GI50 (concentration that inhibited the growth of the cell lines by 50% compared to control); 48 h; group of four Bcl6-independent DLBCL cell lines
Bcl6 [3] = assay: Bcl6 immunoblot in DLBCL cells; format: cell-based, human
Summary of the method: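 Farage, OCI-Ly7 and SU-DHL4 cells exposed 24 h to 0.1, 0.25, 0.5 or 1 μM test compound; OCI-Ly7 also given 0.5 μM for 4, 6, 12, 18, 24 and 48 h. Compound added from concentrated stock to 10% serum medium. Lysates immunoblotted for Bcl6 with N-terminal (N3) and C-terminal (C19) antibodies, actin as loading control.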

Bcl6 [4] = assay: Protein decay determination; format: cell-based, human; settings: OCI-Ly7; 0.5 µM PU-H71 after Cycloheximide 5 μM
Summary of the method: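 OCI-Ly7 cells, control or test-compound treated, incubated with 5 μM cycloheximide over a time course. Bcl6 and actin immunoblotted at each point; Bcl6/actin ratio quantified by densitometry with untreated cells set at 100% and plotted against time.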

BCL6 mRNA = assay: mRNA decay determination; format: cell-based, human; settings: OCI-Ly7; versus vehicle-treated cells
Summary of the method: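 OCI-Ly7 cells pretreated 2 h with 0.5 μM test compound or control, then actinomycin D added for a time course. BCL6 mRNA quantified by QPCR against a standard curve, normalized to untreated cells; three independent experiments averaged to derive half-life.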

[5] = tested on: primary human DLBCL cells; assay: Primary cells treatment, viability; format: cell-based; settings: 2.5 μM; 48 h; versus vehicle-treated controls
Summary of the method: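 Lymph node biopsies disrupted physically and separated by density gradient; cells kept in 80% RPMI/20% human serum with antibiotics, L-glutamine and HEPES. Exposed in triplicate to 2.5 μM test compound or water for 48 h. Viability read by ATP luminescence and dye exclusion, expressed as percent of vehicle control.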

Pharmacokinetic = format: in vivo; settings: Farage xenograft mice, 75 mg per kg i.p.
Summary of the method: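 Mice bearing 1 cm3 Farage xenografts received a single 75 mg/kg i.p. dose of test compound; killed at 6, 12 and 24 h alongside controls. Serum, tumor and normal tissues assayed for compound concentration by HPLC-MS.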

OCI-Ly7 xenografts = assay: Mice xenotransplant study, OCI-Ly7; format: in vivo, SCID mice; settings: 75 mg per kg per day; 20 days
SU-DHL6 xenograft = assay: Mice xenotransplant study, SU-DHL6; format: in vivo, SCID mice; settings: 75 mg per kg per day; 20 days
Summary of the method: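 Additional cohort of SCID mice with s.c. OCI-Ly7 or SU-DHL6 xenografts held until mean tumor volume reached 500 mm3, then given test compound i.p. for 20 days; tumor volume followed by caliper every other day.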

Toledo xenografts = assay: Mice xenotransplant study, Toledo; format: in vivo, SCID mice; settings: Bcl6-independent; similar dose (75 mg per kg per day)
[6] = tested on: Farage, OCI-Ly7 and SU-DHL4 DLBCL xenografts; assay: Mice xenotransplant study, pooled; format: in vivo, SCID mice; settings: 75 mg per kg per day
Summary of the method: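 Male SCID mice, 6–8 weeks old, injected s.c. in the left flank with 10^7 low-passage DLBCL cells. At palpable size (about 75–100 mm3, 24–33 days), pairs were randomized to vehicle or 75 mg/kg/day test compound i.p. (reconstituted in sterile water) for 10 days, n = 5 per arm per line. Caliper volume was measured every other day as (smallest diameter² × largest)/2. Mice were euthanized when ≥2 of 10 tumors reached 20 mm. Tumors were weighed and TUNEL-scored as apoptotic/total cells. Survival ran from treatment start to death or tenfold volume rise, by Kaplan-Meier with Cox's F test.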

[7] = Toxicity in xenografted mice; format: in vivo, SCID mice; settings: 75 mg per kg per day, 10 days
Summary of the method: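 Xenografted SCID mice dosed i.p. at 75 mg/kg/day were weighed every other day. At euthanasia, blood was collected and tumors and other tissues were harvested, weighed and examined microscopically by pathologists.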

Mice toxicity studies = format: in vivo, Balb/c mice; settings: 50 or 75 mg per kg per day; 10 days

CC(C)NCCCn1c(Sc2cc3c(cc2I)OCO3)nc2c(N)ncnc21 [PU-H71]
GI50 [1]: 1390 nM
GI50 [2]: 71 µM
Bcl6 protein abundance (Bcl6 [3]; 24 h, 0.1-1 μM, Farage, OCI-Ly7 and SU-DHL4): dose-dependent reduction
Bcl6 protein (immunoblot, antibodies N3 and C19) (Bcl6 [3]; OCI-Ly7, 0.5 μM, after 18 h): barely detectable
time for relative Bcl6 protein abundance to decrease from 100% to 50% (Bcl6 [4]): 5 h
increase in Bcl6 mRNA decay rate (BCL6 mRNA): 32%
cases among 21 DLBCLs with greater than 25% loss of viability [5]: 19
PU-H71 concentration in tumor (Pharmacokinetic; 6 h): 42.1 µg/g
PU-H71 concentration in tumor (Pharmacokinetic; 12 h): 27.6 µg/g
PU-H71 concentration in tumor (Pharmacokinetic; 24 h): 12 µg/g
PU-H71 in serum (Pharmacokinetic; after the 6 h timepoint): undetectable
tumor volume in steady phase (OCI-Ly7 xenografts): ~500 mm^3
tumor volume (SU-DHL6 xenograft): ≤ 100 mm^3
effect on xenograft growth (Toledo xenografts): no effect
DLBCL size and weight compared to control ([6]; 10 days): potently reduced
survival (tumor growth to critical mass as surrogate) v controls ([6]; n = 15, Cox's F test P < 0.0001): significantly prolonged
toxicity from behavioral, macroscopic or microscopic standpoints [7]: no evidence of toxicity
hematologic, renal or hepatic toxicity (blood counts, chemistry, liver function, thyroid hormone) (Mice toxicity studies): no evidence of hematologic, renal or hepatic toxicity
macroscopic or microscopic toxicity (Mice toxicity studies): no evidence of macroscopic or microscopic toxicity
